Measured values: ChEMBL document CHEMBL4033712, “Synthesis and biological evaluation of new C-12(α/β)-(N-) sulfamoyl-phenylamino-14-deoxy-andrographolide derivatives as potent anti-cancer agents” (Bioorg Med Chem Lett, 2017)

Columns and labels:
Type in all cases: functional
SR [1] = assay: Growth inhibition of human SR cells incubated for 48 hrs by sulforhodamine B assay; conditions: for CC50: read-out: LC50 (the source's name)
In short: (§1)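 NCI 60 human tumour cell line panel, five-dose study at 0.01, 0.1, 1, 10 and 100 µM, 48 h incubation. Sulforhodamine B protein-binding dye end point. GI50 (50% decrease in net cell growth), TGI (total growth inhibition) and LC50 (net 50% loss of initial cells) read from log concentration versus % growth inhibition curves.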

U-251 = assay: Growth inhibition of human U251 cells incubated for 48 hrs by sulforhodamine B assay; conditions: U-251, 48 h; for CC50: read-out: LC50 (the source's name); in short: as §1
BT-549 [2] = assay: Growth inhibition of human BT549 cells incubated for 48 hrs by sulforhodamine B assay; conditions: BT-549, 48 h; for CC50: read-out: LC50 (the source's name)
In short: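 NCI-60 five-dose screen at 0.01, 0.1, 1, 10 and 100 µM, 48 h incubation, sulforhodamine B end point. GI50 (50% decrease in net growth), TGI (total growth inhibition) and LC50 (net 50% loss of initial cells) taken from log concentration versus % growth inhibition curves.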

CCRF-CEM = assay: Anticancer activity against human CCRF-CEM cells assessed as cell growth at 10 uM after 48 hrs by sulforhodamine B assay relative to control; conditions: read-out: Activity
In short: (§2)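 Single-dose NCI-60 panel screen: compound added at 10 µM and the culture incubated 48 h. The end point was read by protein staining with sulforhodamine B. The value is percent growth of treated cells relative to untreated control cells, reported as a mean graph across the panel.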

HL-60(TB) = assay: Anticancer activity against human HL-60(TB) cells assessed as cell growth at 10 uM after 48 hrs by sulforhodamine B assay relative to control; conditions: HL-60, 48 h, read-out: Activity
In short: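 NCI-60 human tumour panel single-dose screen: cells exposed to 10 µM compound for 48 h. Growth end point read with sulforhodamine B protein-binding dye. Expressed as percent growth of treated cells versus untreated control cells.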

MOLT-4 = assay: Anticancer activity against human MOLT4 cells assessed as cell growth at 10 uM after 48 hrs by sulforhodamine B assay relative to control; conditions: MOLT-4, 48 h, read-out: Activity; in short: as §2
SR [3] = assay: Anticancer activity against human SR cells assessed as cell growth at 10 uM after 48 hrs by sulforhodamine B assay relative to control; conditions: read-out: Activity
In short: (§3)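 NCI-60 single-dose screen: compound added at 10 µM, cultures incubated 48 h. End point by sulforhodamine B protein-binding dye. Value reported as percent growth of treated cells relative to untreated control cells.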

EKVX = assay: Anticancer activity against human EKVX cells assessed as cell growth at 10 uM after 48 hrs by sulforhodamine B assay relative to control; conditions: read-out: Activity; in short: as §2
NCI-H226 = assay: Anticancer activity against human NCI-H226 cells assessed as cell growth at 10 uM after 48 hrs by sulforhodamine B assay relative to control; conditions: NCI-H226, 48 h, read-out: Activity; in short: as §2
NCI-H23 = assay: Anticancer activity against human NCI-H23 cells assessed as cell growth at 10 uM after 48 hrs by sulforhodamine B assay relative to control; conditions: NCI-H23, 48 h, read-out: Activity; in short: as §2
NCI-H460 = assay: Anticancer activity against human NCI-H460 cells assessed as cell growth at 10 uM after 48 hrs by sulforhodamine B assay relative to control; conditions: NCI-H460, 48 h, read-out: Activity; in short: as §2
COLO 205 = assay: Anticancer activity against human COLO205 cells assessed as cell growth at 10 uM after 48 hrs by sulforhodamine B assay relative to control; conditions: COLO 205, 48 h, read-out: Activity; in short: as §2
HT-29 = assay: Anticancer activity against human HT-29 cells assessed as cell growth at 10 uM after 48 hrs by sulforhodamine B assay relative to control; conditions: HT-29, 48 h, read-out: Activity; in short: as §2
SF-268 = assay: Anticancer activity against human SF268 cells assessed as cell growth at 10 uM after 48 hrs by sulforhodamine B assay relative to control; conditions: SF-268, 48 h, read-out: Activity; in short: as §2
SF-295 = assay: Anticancer activity against human SF295 cells assessed as cell growth at 10 uM after 48 hrs by sulforhodamine B assay relative to control; conditions: SF-295, 48 h, read-out: Activity; in short: as §2
SK-MEL-5 = assay: Anticancer activity against human SK-MEL-5 cells assessed as cell growth at 10 uM after 48 hrs by sulforhodamine B assay relative to control; conditions: SK-MEL-5, 48 h, read-out: Activity; in short: as §2
UACC-257 = assay: Anticancer activity against human UACC257 cells assessed as cell growth at 10 uM after 48 hrs by sulforhodamine B assay relative to control; conditions: UACC-257, 48 h, read-out: Activity; in short: as §3
IGROV-1 = assay: Anticancer activity against human IGROV1 cells assessed as cell growth at 10 uM after 48 hrs by sulforhodamine B assay relative to control; conditions: IGROV-1, 48 h, read-out: Activity; in short: as §2
OVCAR-4 = assay: Anticancer activity against human OVCAR4 cells assessed as cell growth at 10 uM after 48 hrs by sulforhodamine B assay relative to control; conditions: OVCAR-4, 48 h, read-out: Activity; in short: as §2
NCI/ADR-RES = assay: Anticancer activity against human NCI/ADR-RES cells assessed as cell growth at 10 uM after 48 hrs by sulforhodamine B assay relative to control; conditions: read-out: Activity; in short: as §2
SK-OV-3 = assay: Anticancer activity against human SKOV3 cells assessed as cell growth at 10 uM after 48 hrs by sulforhodamine B assay relative to control; conditions: SK-OV-3, 48 h, read-out: Activity; in short: as §2
A498 = assay: Anticancer activity against human A498 cells assessed as cell growth at 10 uM after 48 hrs by sulforhodamine B assay relative to control; conditions: A498, 48 h, read-out: Activity; in short: as §2
CAKI-1 = assay: Anticancer activity against human Caki1 cells assessed as cell growth at 10 uM after 48 hrs by sulforhodamine B assay relative to control; conditions: CAKI-1, 48 h, read-out: Activity; in short: as §2
RXF 393 = assay: Anticancer activity against human RXF393 cells assessed as cell growth at 10 uM after 48 hrs by sulforhodamine B assay relative to control; conditions: RXF 393, 48 h, read-out: Activity; in short: as §2
PC-3 = assay: Anticancer activity against human PC3 cells assessed as cell growth at 10 uM after 48 hrs by sulforhodamine B assay relative to control; conditions: PC-3, 48 h, read-out: Activity; in short: as §2
DU-145 = assay: Anticancer activity against human DU145 cells assessed as cell growth at 10 uM after 48 hrs by sulforhodamine B assay relative to control; conditions: DU-145, 48 h, read-out: Activity; in short: as §2
BT-549 [4] = assay: Anticancer activity against human BT549 cells assessed as cell growth at 10 uM after 48 hrs by sulforhodamine B assay relative to control; conditions: BT-549, 48 h, read-out: Activity; in short: as §2
MDA-MB-468 = assay: Anticancer activity against human MDA-MB-468 cells assessed as cell growth at 10 uM after 48 hrs by sulforhodamine B assay relative to control; conditions: MDA-MB-468, 48 h, read-out: Activity; in short: as §2

Structure (SMILES)	growth at 10 µM (CCRF-CEM) [%]	growth at 10 µM (HL-60(TB)) [%]	growth at 10 µM (MOLT-4) [%]	growth at 10 µM (SR [3]) [%]	growth at 10 µM (EKVX) [%]	growth at 10 µM (NCI-H226) [%]	growth at 10 µM (NCI-H23) [%]	growth at 10 µM (NCI-H460) [%]	growth at 10 µM (COLO 205) [%]	growth at 10 µM (HT-29) [%]	growth at 10 µM (SF-268) [%]	growth at 10 µM (SF-295) [%]	growth at 10 µM (SK-MEL-5) [%]	growth at 10 µM (UACC-257) [%]	growth at 10 µM (IGROV-1) [%]	growth at 10 µM (OVCAR-4) [%]	growth at 10 µM (NCI/ADR-RES) [%]	growth at 10 µM (SK-OV-3) [%]	growth at 10 µM (A498) [%]	growth at 10 µM (CAKI-1) [%]	further results
C=C1CC[C@@H]2[C@](C)(COC(C)=O)[C@H](OC(C)=O)CC[C@@]2(C)[C@H]1CC(Nc1ccc(S(=O)(=O)Nc2ncccn2)cc1)C1=CCOC1=O (some centres not stated)	-26.2	-17.2	-8.69	-4.43	68.3	-16.6	29.6	18.1	-12.1	-48.6	18.3	68	24.1	16.6	7.21	42.7	16.1	84.7	79	50.2	GI50 (SR [1]): 0.31 µM; TGI (SR [1]): 17.2 µM; CC50 (SR [1]): > 100 µM; GI50 (U-251): 1.74 µM; TGI (U-251): 3.28 µM; CC50 (U-251): 6.17 µM; GI50 (BT-549 [2]): 1.64 µM; TGI (BT-549 [2]): 3.39 µM; CC50 (BT-549 [2]): 7.04 µM; growth at 10 µM (RXF 393): -70%; growth at 10 µM (PC-3): 15.1%; growth at 10 µM (DU-145): 14.9%; growth at 10 µM (BT-549 [4]): -32%; growth at 10 µM (MDA-MB-468): -54%
C=C1CC[C@@H]2[C@](C)(COC(C)=O)[C@H](OC(C)=O)CC[C@@]2(C)[C@H]1CC(Nc1ccc(S(=O)(=O)Nc2nccs2)cc1)C1=CCOC1=O (some centres not stated)	-27.7	-20.9	-4.45	-5.84	73.4	-14	38.1	29.5	-24.6	-42.7	21.3	73	31.4	22.4	12.6	38	9.2	79.9	85	55.9	GI50 (SR [1]): 1.33 µM; TGI (SR [1]): > 100 µM; CC50 (SR [1]): > 100 µM; GI50 (U-251): 1.86 µM; TGI (U-251): 3.5 µM; CC50 (U-251): 6.57 µM; GI50 (BT-549 [2]): 2.43 µM; TGI (BT-549 [2]): 6.5 µM; CC50 (BT-549 [2]): 23.1 µM; growth at 10 µM (RXF 393): -50.6%; growth at 10 µM (PC-3): 21.8%; growth at 10 µM (DU-145): 22.3%; growth at 10 µM (BT-549 [4]): -23.5%; growth at 10 µM (MDA-MB-468): -59.9%
C=C1CC[C@@H]2[C@](C)(COC(C)=O)[C@H](OC(C)=O)CC[C@@]2(C)[C@H]1CC(Nc1ccc(S(=O)(=O)Nc2nc(C)cc(C)n2)cc1)C1=CCOC1=O (some centres not stated)	2.96	21.7	24.6	22.2	74.5	86.7	84.3	90.3	77	46.2	93.3	97	74.2	67.9	81.5	65	66.7	112	85.3	74	growth at 10 µM (RXF 393): 85.1%; growth at 10 µM (PC-3): 65.2%; growth at 10 µM (DU-145): 82.3%; growth at 10 µM (BT-549 [4]): 71.9%; growth at 10 µM (MDA-MB-468): 41%
C=C1CC[C@@H]2[C@](C)(COC(C)=O)[C@H](OC(C)=O)CC[C@@]2(C)[C@H]1CC(Nc1ccc(S(=O)(=O)Nc2cc(C)on2)cc1)C1=CCOC1=O (some centres not stated)	-19.1	-2.05	-7.86	1.4	82	79.5	71	79.5	29	-11	67.3	100	44.1	69	62.6	68.2	31.6	109	98.6	44	GI50 (SR [1]): 0.37 µM; TGI (SR [1]): 3.36 µM; CC50 (SR [1]): > 100 µM; GI50 (U-251): 1.89 µM; TGI (U-251): 3.4 µM; CC50 (U-251): 6.12 µM; GI50 (BT-549 [2]): 1.79 µM; TGI (BT-549 [2]): 3.47 µM; CC50 (BT-549 [2]): 6.73 µM; growth at 10 µM (RXF 393): 29.8%; growth at 10 µM (PC-3): 70.8%; growth at 10 µM (DU-145): 71.1%; growth at 10 µM (BT-549 [4]): 27.2%; growth at 10 µM (MDA-MB-468): 3.23%
